High-throughput results deposited in PubChem by Johns Hopkins Ion Channel Center.
TRPC6 inhibitor: inhibitors of mouse TRPC6 channel. HEK293-TRPC6, membrane potential dye, ACh-evoked depolarization; active compounds read low. hit rate 1.1% among 310,000. B-score at 10 µM. Q61143;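 active = B-score under library mean minus 3 SD, initial fluorescence not abnormally high, positive integrated signal ratio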;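 note: B-score derived from integrated fluorescence ratio over the kinetic read; more negative B-score means stronger inhibition of depolarization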
TRPC6 act: mouse TRPC6 channel activation. B-score at 10 µM. Q61143. HEK293-TRPC6 membrane potential dye fluorescence; active compounds read high. hit rate 0.13% among 310,000;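 active = B-score of the integrated fluorescence ratio above library mean plus 3 SD, and starting fluorescence ratio within library mean plus 5 SD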;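 note: higher score means more depolarization so channel activation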
TRPC4 act: opens the mouse TRPC4 cation channel; Q9QUQ5; HEK293 TRPC4beta/mu-opioid, Fluo4 calcium fluorescence; active compounds read high; B-score at 10 µM; hit rate 0.49% among 310,000;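 active = B-score above 5 SD of library B-scores, and initial fluorescence ratio not above library mean plus 5 SD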;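 note: positive B-score marks a calcium rise read as TRPC4 activation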
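Assay system: HEK293 stable line with TRPC4beta plus mu-opioid receptor. Times: dye 45 min RT, read 110 s. Measured by: kinetic Fluo4 calcium fluorescence. Measure: B score of integrated ratio. Controls: assay buffer as low control, maximal DAMGO as high control.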
TRPC4 PAM: allosterically enhances the mouse TRPC4 cation channel. hit rate 0.42% among 310,000. Q9QUQ5. AID 2227. B-score at 10 µM. HEK293 TRPC4beta/mu-opioid, DAMGO EC20, Fluo-4 Ca2+ flux; active compounds read high;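 active = B-score of calcium response area above 5 SD of library B-scores, with initial fluorescence ratio within 5 SD of library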;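 note: B-score of integrated fluorescence ratio over time as area under calcium response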
TRPC4 inh: inhibitors of mouse TRPC4 channel | B-score at 10 µM | Q9QUQ5 | hit rate 0.39% among 300,000 | HEK293 TRPC4beta/mu-opioid, DAMGO-evoked Fluo4 calcium flux; active compounds read low;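 active = B-score over 3 SD under the library average, no early fluorescence shift, positive overall ratio signal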
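Assay system – HEK293 line stably carrying TRPC4beta and mu-opioid receptor · Doses – single dose · Detection – Fluo4 calcium-dye fluorescence, kinetic read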
TRPC4 spec 2: second selectivity test of TRPC6 inhibitors: effect on mouse TRPC4; shares compounds with TRPC6 inhibitor; HEK293 TRPC4/MOR, membrane potential dye fluorescence; channel activated by saturating DAMGO dose; inhibition, % at 10 µM; hit rate 42% among 920; AID 2776;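 active = compounds whose fluorescence signal differed from control wells by over 3 SD, either direction, in both duplicate plates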
TRPC4 spec: selectivity of TRPC6 inhibitors: effect on mouse TRPC4; shares compounds with TRPC6 inhibitor; activity change, negative = inhibition, % at 10 µM; HEK293 TRPC4/mu-opioid, membrane potential fluorescence; hit rate 61% among 920;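 active = rise or fall in signal beyond 3 SD of buffer-only wells in both replicate plates, either sign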;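 note: integrated kinetic ratio of fluorescence range over baseline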
HEK293 MPD ctr 2-1: parental HEK293 nonspecific activity of TRPC6 inhibitors, second screen. shares compounds with TRPC6 inhibitor. parental HEK293 membrane potential dye fluorescence; maximal acetylcholine challenge after compound addition. signal change vs control, % at 10 µM. hit rate 31% among 920. AID 2779;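 active = membrane potential signal moving either way by over 3 SD of the maximum-effect control, in both duplicate plates, meaning non-specific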
HEK293 MPD ctr-1: parental HEK293 nonspecific activity of TRPC6 inhibitors | shares compounds with TRPC6 inhibitor | membrane potential signal change, % at 10 µM | hit rate 60% among 920 | AID 2780 | parental HEK293 membrane potential dye fluorescence;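 active = membrane potential signal shifting up or down by more than 3 SD of buffer-only wells, on both duplicate plates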
HEK293 MPD ctr-2: checks TRPC6 modulator effects in parental HEK293 cells | shares compounds with TRPC6 inhibitor | membrane potential dye fluorescence | membrane potential signal change, % at 10 µM | hit rate 51% among 2,400;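 active = membrane potential signal moves up or down beyond 5 SD from buffer-only wells, on both duplicate plates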
HEK293 MPD ctr 2-2: second check of TRPC6 modulator effects in parental HEK293 cells; shares compounds with TRPC6 inhibitor; membrane potential dye fluorescence; after compound, maximal acetylcholine stimulation; inhibition, % at 10 µM; hit rate 14% among 2,400; AID 488926;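 active = membrane potential signal drops by more than 5 SD from the mean control signal, in both duplicate plates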;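 note: plate controls were acetylcholine ECmax control wells for no effect and buffer only wells for full effect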
TRPC4/MOR mod: tests whether TRPC6 modulators also affect mouse TRPC4; AID 488927; percent change from control (negative = decrease, positive = increase), % at 10 µM; shares compounds with TRPC6 inhibitor; HEK293 TRPC4/mu-opioid, membrane potential fluorescence; hit rate 69% among 2,400;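 active = membrane potential signal moved up or down beyond 5 SD of buffer control wells, in both duplicate plates, actives on both sides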;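 note: plate controls were assay buffer wells for no effect and DAMGO maximal-effect wells for full effect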
TRPC4/MOR inh 2: second selectivity test of TRPC6 modulators against mouse TRPC4; shares compounds with TRPC6 inhibitor; HEK293 TRPC4/mu-opioid, membrane potential dye fluorescence; stimulated with maximal-effect DAMGO; inhibition, % at 10 µM; hit rate 55% among 2,400; AID 488928;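 active = drop in membrane potential signal beyond 5 SD of the control wells in both duplicate plates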;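 note: TRPC4 counter screen for TRPC6 hits run under conditions tuned for TRPC6 not TRPC4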
TRPC6 block conf: confirmation of mouse TRPC6 inhibitors. inhibition, % at 10 µM. hit rate 43% among 3,300. HEK293-TRPC6, membrane potential dye, ACh-evoked depolarization. shares compounds with TRPC6 inhibitor;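 active = fluorescence ratio falls more than 5 SD below the full-stimulation control mean, in both duplicate runs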;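 note: integrated fluorescence ratio of peak minus minimum over baseline after agonist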
TRPC6 act confirm: mouse TRPC6 activator confirmation. shares compounds with TRPC6 inhibitor. hit rate 11% among 2,800. AID 488961. activation, % at 10 µM. HEK293-TRPC6 membrane potential dye fluorescence, FDSS;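 active = ratio signal rise beyond 5 SD above unstimulated control wells' mean, seen in both duplicate runs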;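 note: plate controls were buffer EC0 wells for no effect and acetylcholine ECmax response for full effect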
An asterisk follows results filed as active; i = inactive; . = no result shown; ! = not active in a repeat. Hits are enriched below; roughly 2.3% of the tested compounds scored in any of these assays.

SMILES	TRPC6 inhibitor	TRPC6 act	TRPC4 act	TRPC4 PAM	TRPC4 inh	TRPC6 block conf	others
CN(C)c1cc(NC(=O)CN2CCCC2)c2ccccc2n1	-7.2*	i	i	i	i	i	TRPC4 spec 2=66%*;TRPC4 spec=-19%*;HEK293 MPD ctr 2-1=i;HEK293 MPD ctr-1=-324%*;TRPC6 act confirm=i
CCN(CC)c1ccc(/C=N/Nc2nc3ccccc3[nH]2)c(O)c1	-5.9*	i	i	i	i	i	HEK293 MPD ctr-2=i;HEK293 MPD ctr 2-2=i;TRPC4/MOR mod=-29%*;TRPC4/MOR inh 2=71%*;TRPC6 act confirm=i
Cc1cccc(C)c1NC(=O)CNC(=O)CCCc1c[nH]c2ccccc12	i	i	i	i	i	.
C/C(=N\NC(=O)c1ccc(O)cc1)c1ccc(NC(=O)Cc2ccccc2)cc1	i	i	i	i	i	.
CN(CC1CCCN(CCc2ccc(Cl)cc2)C1)C(=O)c1ccco1 (centres undefined)	i	i	i	i	i	.
CN1CCN(/N=C/c2ccc(-c3ccc([N+](=O)[O-])cc3Cl)o2)CC1	i	13*	i	i	i	i	HEK293 MPD ctr-2=260%*;HEK293 MPD ctr 2-2=i;TRPC4/MOR mod=39%*;TRPC4/MOR inh 2=i;TRPC6 act confirm=92%*
O=C(CC(c1ccccc1)c1ccccc1O)N1CCCCC1 (centres undefined)	-6.3*	i	i	i	i	i	HEK293 MPD ctr-2=i;HEK293 MPD ctr 2-2=i;TRPC4/MOR mod=i;TRPC4/MOR inh 2=i
CCOC(=O)N1CCN(S(=O)(=O)c2ccc(OCC)cc2)CC1	-6.2*	i	i	i	i	i	HEK293 MPD ctr-2=i;HEK293 MPD ctr 2-2=i;TRPC4/MOR mod=31%*;TRPC4/MOR inh 2=i
COc1cccc(C(=O)N2CCN(S(=O)(=O)Cc3ccccc3)CC2)c1OC	i	i	i	i	i	.
Cc1c(NC(=O)C2(c3ccc(Cl)cc3)CCCC2)c(=O)n(-c2ccccc2)n1C	-6.6*	i	i	i	i	i	TRPC4 spec 2=i;TRPC4 spec=i;HEK293 MPD ctr 2-1=i;HEK293 MPD ctr-1=i;TRPC6 act confirm=i
O=C(Nc1cc(F)ccc1F)N1CCN(c2ccnc3cc(Cl)ccc23)CC1	i	i	i	i	i	.
C=CCNCc1ccc(C(=O)NCCCCCCC)cc1[N+](=O)[O-]	-7*	i	i	i	.	i	TRPC4 spec 2=75%*;TRPC4 spec=-11%*;HEK293 MPD ctr 2-1=i;HEK293 MPD ctr-1=-160%*;TRPC6 act confirm=i
CCN(CC)S(=O)(=O)c1ccc(Cl)c(C(=O)Nc2nnc(C)s2)c1	i	i	i	i	i	.
O=C(NCCCN1CCCC1)c1cc2c(Cl)nc3ccccc3c2s1	-6.6*	i	i	i	i	i	HEK293 MPD ctr-2=i;HEK293 MPD ctr 2-2=i;TRPC4/MOR mod=i;TRPC4/MOR inh 2=35%*;TRPC6 act confirm=i
CN(C)N(Cc1ccccc1)C(=O)C(O)(c1ccccc1)c1ccccc1	i	i	i	i	i	.
Cc1cc(NCCN(C)C)n2nc(-c3cccs3)cc2n1	-6.8*	i	i	i	i	i	HEK293 MPD ctr-2=-272%*;HEK293 MPD ctr 2-2=i;TRPC4/MOR mod=-52%*;TRPC4/MOR inh 2=48%*;TRPC6 act confirm=i
CC12CCC(=O)N1C(C(=O)Nc1cc(C(F)(F)F)ccc1N1CCOCC1)CS2 (centres undefined)	-5.5*	i	i	i	i	i	HEK293 MPD ctr-2=i;HEK293 MPD ctr 2-2=i;TRPC4/MOR mod=i;TRPC4/MOR inh 2=i;TRPC6 act confirm=i
